Data published in ChEMBL document CHEMBL3352770, “Click chemistry inspired synthesis and bioevaluation of novel triazolyl derivatives of osthol as potent cytotoxic agents” (Eur J Med Chem, 2014).

Columns and labels:
COLO 205 [1] = experiment: Induction of cell cycle arrest in human COLO205 cells assessed as accumulation at S phase at 5 uM after 48 hrs by propidium iodide staining based flow cytometry (reference value: 13.8%); assay type: functional
Summary of the method: (§1)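 Colo-205 seeded at 5 × 10⁵ cells/ml in 6-well plates and grown 24 h. Treated at 1, 5, 10 and 25 µM for 48 h. Harvested, washed in PBS, fixed in 70% ethanol overnight at −20 °C. Stained 30 min in the dark with PI, EDTA, RNase and Triton X-100 in PBS. DNA content by flow cytometry, sub-G1 taken as apoptotic. Untreated/DMSO negative control; camptothecin 1 µM positive control; two experiments.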

COLO 205 [2] = experiment: Induction of apoptosis in human COLO205 cells assessed as accumulation at subG1 phase at 1 uM after 48 hrs by propidium iodide staining based flow cytometry (reference value: 12%); assay type: functional
COLO 205 [3] = experiment: Induction of cell cycle arrest in human COLO205 cells assessed as accumulation at G1 phase at 1 uM after 48 hrs by propidium iodide staining based flow cytometry (reference value: 45.7%); assay type: functional
COLO 205 [4] = experiment: Induction of cell cycle arrest in human COLO205 cells assessed as accumulation at G1 phase at 5 uM after 48 hrs by propidium iodide staining based flow cytometry (reference value: 45.7%); assay type: functional; summary of the method: as §1
COLO 205 [5] = experiment: Induction of mitochondrial membrane potential loss in human COLO205 cells at 25 uM after 48 hrs by Rh-123 staining based flow cytometry (reference value: 12.4%); assay type: functional
COLO 205 [6] = experiment: Induction of cell cycle arrest in human COLO205 cells assessed as accumulation at G1 phase at 25 uM after 48 hrs by propidium iodide staining based flow cytometry (reference value: 45.7%); assay type: functional; summary of the method: as §1
[7] = Cytotoxicity against human PC3 cells after 24 hrs by MTT assay; assay type: functional, cell-based; conditions: PC-3, 24 h
Summary of the method: (§2)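 Cells kept in DMEM with 10% foetal calf serum, penicillin and streptomycin, at 37 °C under 5% CO2. For assays serum lowered to 3%. Cells treated with test material at 0.04–60 µM for 24 h, then MTT (250 µg/mL) for 3 h. Formazan OD read at 570 nm. IC50 by non-linear regression, mean of triplicates. BEZ-235 as positive control.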

COLO 205 [8] = experiment: Induction of apoptosis in human COLO205 cells assessed as accumulation at subG1 phase at 5 uM after 48 hrs by propidium iodide staining based flow cytometry (reference value: 12%); assay type: functional; summary of the method: as §1
COLO 205 [9] = experiment: Induction of cell cycle arrest in human COLO205 cells assessed as accumulation at G2 phase at 10 uM after 48 hrs by propidium iodide staining based flow cytometry (reference value: 13.2%); assay type: functional; summary of the method: as §1
COLO 205 [10] = experiment: Induction of apoptosis in human COLO205 cells assessed as accumulation at subG1 phase at 10 uM after 48 hrs by propidium iodide staining based flow cytometry (reference value: 12%); assay type: functional; summary of the method: as §1
COLO 205 [11] = experiment: Induction of cell cycle arrest in human COLO205 cells assessed as accumulation at G1 phase at 10 uM after 48 hrs by propidium iodide staining based flow cytometry (reference value: 45.7%); assay type: functional; summary of the method: as §1
COLO 205 [12] = experiment: Induction of cell cycle arrest in human COLO205 cells assessed as accumulation at S phase at 1 uM after 48 hrs by propidium iodide staining based flow cytometry (reference value: 13.8%); assay type: functional
COLO 205 [13] = experiment: Cytotoxicity against human COLO205 cells after 24 hrs by MTT assay; assay type: functional, cell-based; conditions: COLO 205, 24 h; summary of the method: as §2
COLO 205 [14] = experiment: Induction of cell cycle arrest in human COLO205 cells assessed as accumulation at G2 phase at 5 uM after 48 hrs by propidium iodide staining based flow cytometry (reference value: 13.2%); assay type: functional; summary of the method: as §1
A549 = experiment: Cytotoxicity against human A549 cells after 24 hrs by MTT assay; assay type: functional, cell-based; conditions: A549, 24 h; summary of the method: as §2
COLO 205 [15] = experiment: Induction of mitochondrial membrane potential loss in human COLO205 cells at 5 uM after 48 hrs by Rh-123 staining based flow cytometry (reference value: 12.4%); assay type: functional
COLO 205 [16] = experiment: Induction of cell cycle arrest in human COLO205 cells assessed as accumulation at S phase at 10 uM after 48 hrs by propidium iodide staining based flow cytometry (reference value: 13.8%); assay type: functional; summary of the method: as §1
A-431 = experiment: Cytotoxicity against human A431 cells after 24 hrs by MTT assay; assay type: functional, cell-based; conditions: A-431, 24 h; summary of the method: as §2
COLO 205 [17] = experiment: Induction of cell cycle arrest in human COLO205 cells assessed as accumulation at G2 phase at 1 uM after 48 hrs by propidium iodide staining based flow cytometry (reference value: 13.2%); assay type: functional
[18] = Cytotoxicity against human HCT116 cells after 24 hrs by MTT assay; assay type: functional, cell-based; conditions: HCT-116, 24 h; summary of the method: as §2
COLO 205 [19] = experiment: Induction of cell cycle arrest in human COLO205 cells assessed as accumulation at S phase at 25 uM after 48 hrs by propidium iodide staining based flow cytometry (reference value: 13.8%); assay type: functional; summary of the method: as §1
COLO 205 [20] = experiment: Induction of apoptosis in human COLO205 cells assessed as accumulation at subG1 phase at 25 uM after 48 hrs by propidium iodide staining based flow cytometry (reference value: 12%); assay type: functional; summary of the method: as §1
COLO 205 [21] = experiment: Induction of mitochondrial membrane potential loss in human COLO205 cells at 1 uM after 48 hrs by Rh-123 staining based flow cytometry (reference value: 12.4%); assay type: functional
[22] = Cytotoxicity against human NCI-H322 cells after 24 hrs by MTT assay; assay type: functional, cell-based; conditions: NCI-H322, 24 h; summary of the method: as §2
COLO 205 [23] = experiment: Induction of mitochondrial membrane potential loss in human COLO205 cells at 10 uM after 48 hrs by Rh-123 staining based flow cytometry (reference value: 12.4%); assay type: functional
COLO 205 [24] = experiment: Induction of cell cycle arrest in human COLO205 cells assessed as accumulation at G2 phase at 25 uM after 48 hrs by propidium iodide staining based flow cytometry (reference value: 13.2%); assay type: functional; summary of the method: as §1
COLO 205 [25] = experiment: Induction of apoptosis in human COLO205 cells assessed as accumulation at subG1 phase after 48 hrs by propidium iodide staining based flow cytometry; assay type: functional, cell-based; summary of the method: as §1
T47D = experiment: Cytotoxicity against human T47D cells after 24 hrs by MTT assay; assay type: functional, cell-based; summary of the method: as §2

COc1ccc(/C=C\C(=O)O)c(OCc2cn(-c3ccc(CC#N)cc3)nn2)c1CC=C(C)C
Activity (COLO 205 [1]): 16.1% | Activity (COLO 205 [2]): 12.5% | Activity (COLO 205 [3]): 46.4% | Activity (COLO 205 [4]): 46.8% | Activity (COLO 205 [5]): 29.9% | Activity (COLO 205 [6]): 38.5% | IC50 [7]: 26.4 µM | Activity (COLO 205 [8]): 15.2% | Activity (COLO 205 [9]): 11.2% | Activity (COLO 205 [10]): 15.7% | Activity (COLO 205 [11]): 45% | Activity (COLO 205 [12]): 13.9% | IC50 (COLO 205 [13]): 1.3 µM | Activity (COLO 205 [14]): 11.5% | IC50 (A549): 35.2 µM | Activity (COLO 205 [15]): 26.9% | Activity (COLO 205 [16]): 14.7% | IC50 (A-431): 7.2 µM | Activity (COLO 205 [17]): 12.9% | IC50 [18]: 4.9 µM | Activity (COLO 205 [19]): 13.2% | Activity (COLO 205 [20]): 24.1% | Activity (COLO 205 [21]): 24.4% | IC50 [22]: 41 µM | Activity (COLO 205 [23]): 29.7% | Activity (COLO 205 [24]): 10.4% | Activity (COLO 205 [25]): Dose-dependent effect | IC50 (T47D): 3.6 µM
